pIC50: −log10 of the molar value. Active and inactive are the calls of the source. The calls are words filed in the database; no cut-off is given here.
Columns and labels:
Dipeptidyl peptidase 9 = Dipeptidyl peptidase 9 (Homo sapiens, UniProt Q86TI2); assay: Inhibition of DPP9 after 20 mins by fluorescence assay
In short: (§1)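 Enzyme and inhibitor were preincubated for 10 min at room temperature in 50 mM Tris pH 7.5 with 0.1% BSA. The reaction was started with Gly-Pro-AMC and run for 20 min at room temperature. IC50 is the mean of three separate experiments, from curve fitting.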

[1] = molecular target: Voltage-gated inwardly rectifying potassium channel KCNH2 (Homo sapiens, UniProt Q12809); assay: Inhibition of human ERG expressed in HEK293 cells after 3 hrs by nonradioactive rubidium efflux assay; type: cell-based; details: hek293, 3 h
Voltage-gated inwardly rectifying potassium channel KCNH2, sequence (Q12809 whole entry): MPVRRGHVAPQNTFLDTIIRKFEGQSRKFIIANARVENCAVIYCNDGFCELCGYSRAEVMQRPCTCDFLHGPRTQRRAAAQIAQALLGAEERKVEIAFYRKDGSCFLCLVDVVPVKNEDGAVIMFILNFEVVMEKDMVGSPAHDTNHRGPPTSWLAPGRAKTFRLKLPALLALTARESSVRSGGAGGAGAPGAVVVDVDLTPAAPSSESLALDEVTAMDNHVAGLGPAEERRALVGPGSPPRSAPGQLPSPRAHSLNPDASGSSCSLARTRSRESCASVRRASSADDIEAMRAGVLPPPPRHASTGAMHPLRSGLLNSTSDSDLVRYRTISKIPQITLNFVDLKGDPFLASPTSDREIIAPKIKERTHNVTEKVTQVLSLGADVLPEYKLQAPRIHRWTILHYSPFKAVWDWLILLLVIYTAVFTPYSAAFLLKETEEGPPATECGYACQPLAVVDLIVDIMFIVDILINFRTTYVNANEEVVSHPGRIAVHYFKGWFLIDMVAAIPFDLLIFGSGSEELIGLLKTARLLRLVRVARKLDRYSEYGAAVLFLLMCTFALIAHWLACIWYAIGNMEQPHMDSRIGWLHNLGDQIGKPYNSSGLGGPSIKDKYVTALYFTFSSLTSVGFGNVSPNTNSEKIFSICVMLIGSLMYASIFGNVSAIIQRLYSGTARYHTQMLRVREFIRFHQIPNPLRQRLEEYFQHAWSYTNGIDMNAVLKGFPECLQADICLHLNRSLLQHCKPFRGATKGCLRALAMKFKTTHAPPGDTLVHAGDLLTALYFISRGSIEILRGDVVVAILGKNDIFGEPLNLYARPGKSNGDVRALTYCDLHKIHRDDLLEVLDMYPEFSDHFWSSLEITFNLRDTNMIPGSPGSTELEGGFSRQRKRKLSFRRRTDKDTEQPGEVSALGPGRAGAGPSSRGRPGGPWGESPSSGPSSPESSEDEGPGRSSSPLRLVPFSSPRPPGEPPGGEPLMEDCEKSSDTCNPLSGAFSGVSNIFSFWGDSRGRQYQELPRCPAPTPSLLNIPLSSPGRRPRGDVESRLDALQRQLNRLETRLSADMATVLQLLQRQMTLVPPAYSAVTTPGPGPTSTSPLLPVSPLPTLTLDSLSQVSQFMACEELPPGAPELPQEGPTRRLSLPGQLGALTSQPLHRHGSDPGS

Dipeptidyl peptidase 4 = Dipeptidyl peptidase 4 (Homo sapiens, UniProt P27487); assay: Inhibition of DPP4 after 20 mins by fluorescence assay
Dipeptidyl peptidase 4, sequence (P27487 whole entry): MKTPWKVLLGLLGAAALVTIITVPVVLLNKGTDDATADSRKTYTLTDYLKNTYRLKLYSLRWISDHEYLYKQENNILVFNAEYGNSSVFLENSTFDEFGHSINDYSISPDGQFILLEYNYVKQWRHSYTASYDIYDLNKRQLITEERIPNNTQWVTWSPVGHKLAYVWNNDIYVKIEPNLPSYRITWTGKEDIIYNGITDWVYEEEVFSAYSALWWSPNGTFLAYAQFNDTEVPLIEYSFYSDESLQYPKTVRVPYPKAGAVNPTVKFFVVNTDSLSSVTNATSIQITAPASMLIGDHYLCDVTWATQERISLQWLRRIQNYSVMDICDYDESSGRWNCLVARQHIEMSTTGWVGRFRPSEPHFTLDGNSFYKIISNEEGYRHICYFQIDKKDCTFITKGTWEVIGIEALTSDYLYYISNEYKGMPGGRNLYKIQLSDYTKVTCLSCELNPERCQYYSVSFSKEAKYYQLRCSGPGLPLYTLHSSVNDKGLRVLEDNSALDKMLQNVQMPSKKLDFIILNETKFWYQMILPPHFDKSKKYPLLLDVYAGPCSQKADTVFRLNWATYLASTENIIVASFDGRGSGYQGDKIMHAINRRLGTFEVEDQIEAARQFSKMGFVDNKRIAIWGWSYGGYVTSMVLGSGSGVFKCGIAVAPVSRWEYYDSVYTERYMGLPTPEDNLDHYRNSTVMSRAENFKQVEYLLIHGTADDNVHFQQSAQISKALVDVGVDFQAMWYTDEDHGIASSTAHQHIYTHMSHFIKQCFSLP

Dipeptidyl peptidase 8 = Dipeptidyl peptidase 8 (Homo sapiens, UniProt Q6V1X1); assay: Inhibition of DPP8 after 20 mins by fluorescence assay; in short: as §1
Dipeptidyl peptidase 8, sequence (Q6V1X1 whole entry): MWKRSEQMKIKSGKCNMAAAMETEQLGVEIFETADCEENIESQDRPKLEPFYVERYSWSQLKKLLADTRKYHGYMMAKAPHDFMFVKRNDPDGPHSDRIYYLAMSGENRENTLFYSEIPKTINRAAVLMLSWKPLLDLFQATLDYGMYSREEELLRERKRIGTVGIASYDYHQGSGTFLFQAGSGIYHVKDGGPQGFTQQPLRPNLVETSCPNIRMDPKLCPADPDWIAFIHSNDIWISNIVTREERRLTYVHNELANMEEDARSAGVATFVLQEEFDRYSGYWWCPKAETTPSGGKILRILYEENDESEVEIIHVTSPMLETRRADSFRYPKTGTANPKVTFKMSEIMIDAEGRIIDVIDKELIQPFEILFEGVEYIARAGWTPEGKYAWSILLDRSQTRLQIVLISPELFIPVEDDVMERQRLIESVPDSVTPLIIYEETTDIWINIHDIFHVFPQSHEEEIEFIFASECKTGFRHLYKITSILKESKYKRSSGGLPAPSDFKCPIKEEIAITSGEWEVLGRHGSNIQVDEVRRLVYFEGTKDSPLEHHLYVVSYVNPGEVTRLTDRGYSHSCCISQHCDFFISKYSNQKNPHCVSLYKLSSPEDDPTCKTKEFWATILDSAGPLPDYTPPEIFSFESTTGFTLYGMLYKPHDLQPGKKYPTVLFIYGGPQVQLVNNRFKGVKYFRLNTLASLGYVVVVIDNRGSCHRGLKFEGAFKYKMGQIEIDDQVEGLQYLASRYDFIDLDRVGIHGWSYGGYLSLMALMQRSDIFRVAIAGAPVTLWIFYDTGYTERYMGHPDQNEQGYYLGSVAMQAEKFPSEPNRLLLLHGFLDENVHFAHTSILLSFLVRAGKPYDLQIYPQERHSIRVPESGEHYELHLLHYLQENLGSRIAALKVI

[2] = Tmax in Sprague-Dawley rat at 20 mg/kg, po; type: ADME, organism-based; set-up: dose 20 mg/kg, route oral; details: in vivo
[3] = Tmax in Beagle dog at 20 mg/kg, po; type: ADME, organism-based, Canis lupus familiaris; set-up: dose 20 mg/kg, route oral; details: in vivo
[4] = Cmax in Beagle dog at 10 mg/kg, iv; type: ADME, organism-based, Canis lupus familiaris; set-up: dose 10 mg/kg, route intravenous; details: in vivo
[5] = Oral bioavailability in Sprague-Dawley rat at 20 mg/kg; type: ADME, organism-based; details: in vivo
Mus musculus [6] = assay: Antidiabetic activity in C57BL/6J mouse high-fat diet model assessed as reduction in glucose AUC (0 to 120) at 3 mg/kg, po pretreated 30 mins before glucose challenge measured by oral glucose tolerance test; type: functional, organism-based; set-up: dose 3 mg/kg
[7] = Cmax in Sprague-Dawley rat at 10 mg/kg, iv; type: ADME, organism-based; set-up: dose 10 mg/kg, route intravenous; details: in vivo
[8] = Half life in Beagle dog at 20 mg/kg, po; type: ADME, organism-based, Canis lupus familiaris; set-up: dose 20 mg/kg, route oral; details: in vivo
[9] = Mean residence time in Beagle dog at 20 mg/kg, po; type: ADME, organism-based, Canis lupus familiaris; set-up: dose 20 mg/kg, route oral; details: in vivo
[10] = Tmax in Sprague-Dawley rat at 10 mg/kg, iv; type: ADME, organism-based; set-up: dose 10 mg/kg, route intravenous; details: in vivo
[11] = Tmax in Beagle dog at 10 mg/kg, iv; type: ADME, organism-based, Canis lupus familiaris; set-up: dose 10 mg/kg, route intravenous; details: in vivo
[12] = Half life in Sprague-Dawley rat at 20 mg/kg, po; type: ADME, organism-based; set-up: dose 20 mg/kg, route oral; details: in vivo
[13] = AUC (0 to t) in Beagle dog at 20 mg/kg, po; type: ADME, organism-based, Canis lupus familiaris; set-up: dose 20 mg/kg, route oral; details: plasma
[14] = AUC (0 to t) in Sprague-Dawley rat at 10 mg/kg, iv; type: ADME, organism-based; set-up: dose 10 mg/kg, route intravenous; details: plasma
[15] = AUC (0 to t) in Beagle dog at 10 mg/kg, iv; type: ADME, organism-based, Canis lupus familiaris; set-up: dose 10 mg/kg, route intravenous; details: plasma
[16] = Cmax in Sprague-Dawley rat at 20 mg/kg, po; type: ADME, organism-based; set-up: dose 20 mg/kg, route oral; details: in vivo
[17] = Mean residence time in Sprague-Dawley rat at 20 mg/kg, po; type: ADME, organism-based; set-up: dose 20 mg/kg, route oral; details: in vivo
[18] = Plasma clearance in Sprague-Dawley rat at 10 mg/kg, iv; type: ADME, organism-based; set-up: dose 10 mg/kg, route intravenous
[19] = Plasma clearance in Beagle dog at 20 mg/kg, po; type: ADME, organism-based, Canis lupus familiaris; set-up: dose 20 mg/kg, route oral
Rattus norvegicus = assay: AUC (0 to t) in Sprague-Dawley rat at 20 mg/kg, po; type: ADME, organism-based, Plasma; set-up: dose 20 mg/kg, route oral; details: in vivo
[20] = Plasma clearance in Beagle dog at 10 mg/kg, iv; type: ADME, organism-based, Canis lupus familiaris; set-up: dose 10 mg/kg, route intravenous
Mus musculus [21] = assay: Antidiabetic activity in ICR mouse assessed as reduction of serum DPP4 activity at 3 mg/kg, po; type: functional, organism-based; set-up: dose 3 mg/kg
In short: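 Compound was given orally at 3 mg/kg, or vehicle, with n = 5 per group. Serum was mixed with 80 mM MgCl2 for 5 min at room temperature, then 0.1 mM Gly-Pro-AMC and buffer were added. Fluorescence (ex 380 nm, em 460 nm) was read every 3 min over 18 min, and serum DPP-IV specific activity was calculated from these reads.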

[22] = Mean residence time in Sprague-Dawley rat at 10 mg/kg, iv; type: ADME, organism-based; set-up: dose 10 mg/kg, route intravenous; details: in vivo
[23] = Cmax in Beagle dog at 20 mg/kg, po; type: ADME, organism-based, Canis lupus familiaris; set-up: dose 20 mg/kg, route oral; details: in vivo
[24] = Half life in Beagle dog at 10 mg/kg, iv; type: ADME, organism-based, Canis lupus familiaris; set-up: dose 10 mg/kg, route intravenous; details: in vivo
[25] = Mean residence time in Beagle dog at 10 mg/kg, iv; type: ADME, organism-based, Canis lupus familiaris; set-up: dose 10 mg/kg, route intravenous; details: in vivo
[26] = Oral bioavailability in Beagle dog at 20 mg/kg; type: ADME, organism-based, Canis lupus familiaris; details: in vivo
[27] = Half life in Sprague-Dawley rat at 10 mg/kg, iv; type: ADME, organism-based; set-up: dose 10 mg/kg, route intravenous; details: in vivo

Dipeptidyl peptidase 9, sequence (Q86TI2 whole entry): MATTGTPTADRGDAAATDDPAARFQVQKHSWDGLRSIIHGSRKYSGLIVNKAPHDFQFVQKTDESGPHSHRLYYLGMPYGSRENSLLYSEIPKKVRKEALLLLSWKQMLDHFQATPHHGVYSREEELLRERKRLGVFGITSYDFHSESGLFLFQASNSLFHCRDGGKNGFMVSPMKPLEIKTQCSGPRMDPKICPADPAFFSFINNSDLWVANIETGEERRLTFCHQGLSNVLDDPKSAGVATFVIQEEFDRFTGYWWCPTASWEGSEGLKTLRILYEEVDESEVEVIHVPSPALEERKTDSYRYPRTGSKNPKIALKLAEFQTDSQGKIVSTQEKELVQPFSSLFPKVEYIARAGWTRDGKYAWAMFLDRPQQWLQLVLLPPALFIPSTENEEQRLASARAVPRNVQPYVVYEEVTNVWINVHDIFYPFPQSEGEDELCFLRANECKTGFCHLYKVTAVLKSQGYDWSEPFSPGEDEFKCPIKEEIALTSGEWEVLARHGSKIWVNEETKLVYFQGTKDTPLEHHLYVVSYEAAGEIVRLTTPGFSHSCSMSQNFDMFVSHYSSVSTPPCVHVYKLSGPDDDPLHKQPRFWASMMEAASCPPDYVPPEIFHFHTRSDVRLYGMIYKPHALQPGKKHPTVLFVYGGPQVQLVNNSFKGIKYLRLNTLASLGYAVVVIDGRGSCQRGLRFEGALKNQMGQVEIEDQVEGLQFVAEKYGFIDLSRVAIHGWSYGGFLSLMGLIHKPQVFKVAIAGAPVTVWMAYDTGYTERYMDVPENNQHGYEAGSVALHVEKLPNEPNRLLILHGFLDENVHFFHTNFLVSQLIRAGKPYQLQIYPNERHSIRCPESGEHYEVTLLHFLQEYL

With `N#Cc1ccccc1Cn1c(N2CCC[C@@H](N)C2)nc2sccc2c1=O` as the compound, how does the pIC50 (Dipeptidyl peptidase 9) read?
The pIC50 was less than 4.60.

And the Activity [1]?
Its Activity is 484.6 µM.

And the pIC50 (Dipeptidyl peptidase 4)?
The pIC50 was 9.06.

And the pIC50 (Dipeptidyl peptidase 8)?
Its pIC50 is less than 4.60.

With `Cc1csc2c(=O)n(Cc3ccccc3C#N)c(N3CCC[C@@H](N)C3)nc12` as the compound, how does the pIC50 (Dipeptidyl peptidase 9) read?
The pIC50 was less than 4.60.

And the Activity [1]?
The Activity was 203.5 µM.

And the pIC50 (Dipeptidyl peptidase 4)?
Its pIC50 is 8.76.

And the pIC50 (Dipeptidyl peptidase 8)?
Its pIC50 is less than 4.60.

For `N#Cc1ccccc1Cn1c(N2CCC[C@@H](N)C2)nc2ccsc2c1=O`, which Tmax [2] is on record?
Its Tmax is 35.4 min.

What about the Tmax [3] of the same compound?
The Tmax was 54.6 min.

And the Cmax [4]?
Its Cmax is 5750 ng/mL.

And the pIC50 (Dipeptidyl peptidase 9)?
The pIC50 was less than 4.60.

And the bioavailability [5]?
The bioavailability was 23.7%.

And the Activity (Mus musculus [6])?
Its Activity is “Active”.

And the Cmax [7]?
The Cmax was 1230 ng/mL.

What about the half-life [8] of the same compound?
Its half-life is 677 min.

And the MRT [9]?
Its MRT is 9 h.

What about the Tmax [10] of the same compound?
Its Tmax is 2.4 min.

What about the Tmax [11] of the same compound?
The Tmax was 6 min.

What about the Activity [1] of the same compound?
Its Activity is 517.4 µM.

And the half-life [12]?
Its half-life is 420 min.

And the AUC(0-t) [13]?
The AUC(0-t) was 11200 ng·h/mL.

And the AUC(0-t) [14]?
The AUC(0-t) was 1480 ng·h/mL.

What about the AUC(0-t) [15] of the same compound?
The AUC(0-t) was 13300 ng·h/mL.

And the pIC50 (Dipeptidyl peptidase 4)?
Its pIC50 is 9.48.

And the Cmax [16]?
The Cmax was 170 ng/mL.

And the MRT [17]?
Its MRT is 6.7 h.

What about the clearance [18] of the same compound?
Its clearance is 116 mL/min/kg.

And the CL/F [19]?
The CL/F was 11.5 mL/min/kg.

What about the AUC (Rattus norvegicus) of the same compound?
Its AUC is 0.69 µg·h/mL.

And the clearance [20]?
Its clearance is 22.2 mL/min/kg.

And the pIC50 (Dipeptidyl peptidase 8)?
Its pIC50 is less than 4.60.

What about the Activity (Mus musculus [21]) of the same compound?
Its Activity is “Active”.

And the MRT [22]?
Its MRT is 2.7 h.

And the Cmax [23]?
The Cmax was 2070 ng/mL.

And the half-life [24]?
Its half-life is 608 min.

What about the MRT [25] of the same compound?
Its MRT is 6 h.

What about the bioavailability [26] of the same compound?
The bioavailability was 42.3%.

What about the half-life [27] of the same compound?
The half-life was 354 min.

What does the source list for `N#Cc1ccccc1Cn1c(N2CCC[C@@H](N)C2)nc2scc(C(F)(F)F)c2c1=O`?
pIC50 (Dipeptidyl peptidase 9): < 4.60; pIC50 (Dipeptidyl peptidase 4): 7.05; pIC50 (Dipeptidyl peptidase 8): < 4.60

What does the source list for `Cc1csc2nc(N3CCC[C@@H](N)C3)n(Cc3ccccc3C#N)c(=O)c12`?
pIC50 (Dipeptidyl peptidase 9): < 4.60; Activity [1]: 376.3 µM; pIC50 (Dipeptidyl peptidase 4): 8.88; pIC50 (Dipeptidyl peptidase 8): < 4.60

— ChEMBL document CHEMBL1649374 (Eur J Med Chem, 2011)
